Source: PubChem BioAssay
Rows were chosen to be rich in hits. Some 3.8% of all compounds tested hit in one or more screens of this group.
KCNK3 block – human KCNK3 channel inhibition, primary screen; CHO-KCNK3 thallium flux, FluxOR fluorescence; hits give low values; B-score at 10 µM; 0.84% of 340,000 active; AID 602410;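 active = B-score under library mean minus 4 SD, starting fluorescence ratio at most library mean plus 5 SD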;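 note: more negative B-score means stronger inhibition of thallium flux through KCNK3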
Kir21 block – inhibitors of mouse Kir2.1 inward-rectifier potassium channel; HEK293-Kir2.1, FluxOR thallium flux fluorescence; hits give low values; 0.85% of 310,000 active; P35561; AID 1672; B-score at 10 µM;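 active = fluorescence ratio B-score at or below minus 3 SD of library scores, with starting-brightness B-score within 2 SD, cut at about -4.2 in these data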;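 note: channel flux triggered by added potassium and thallium sulfate stimulus; B-score of peak minus minimum fluorescence over baseline after thallium stimulus; more negative B-score means stronger Kir2.1 block with less thallium influx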
KCNK9 inh – inhibitors of human KCNK9 two-pore domain potassium channel | AID 488922 | B-score at 10 µM | 1.2% of 310,000 active | Q9NPC2 | HEK293 KCNK9, FluxOR thallium flux fluorescence; hits give low values;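 active = ratio B-score over 3 SD below the library mean, with starting fluorescence within 5 SD of its mean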;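 note: negative B-score means less thallium flux so channel inhibition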
KCNQ1 act – potentiates or activates the human KCNQ1 potassium channel; P51787; B-score at 10 µM; 0.35% of 310,000 active; CHO-K1 KCNQ1, thallium flux FluxOR fluorescence; hits give high values;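 active = fluorescence ratio B-score, a plate-corrected score, at least three library SD, with initial intensity B-score within 5 SD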
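System: CHO-K1 cells stably expressing KCNQ1 / Medium: assay buffer for compound exposure, DMSO matched across wells / Reagent: thallium- and potassium-containing depolarizing buffer / Compound: one concentration, matched DMSO / Incubation: 20 min compound pretreatment at room temperature / Measured by: kinetic FluxOR fluorescence, 10 s baseline plus 110 s post-stimulus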
KCNQ1 inh – inhibitors of human KCNQ1 potassium channel; P51787; CHO-K1 KCNQ1, FluxOR thallium flux fluorescence; hits give high values; B-score at 10 µM; 1.3% of 310,000 active; AID 2642;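 active = compounds whose thallium flux B-score, printed positive for inhibition, exceeds three library SD while starting fluorescence stays within three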;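 note: channel opened by potassium depolarization with thallium stimulus after 20 min compound exposure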
hERG rescue – hERG (human) protection from proarrhythmic block | Q12809 | CHO-hERG, FluxOR thallium flux, dofetilide IC70 present | activation (rescue from dofetilide block), less the hit threshold, % at 10 µM | 0.51% of 310,000 active | AID 1511;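 active = activation above the mean of controls blocked by dofetilide plus 5 SD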;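 note: thallium influx through hERG after potassium depolarization seen as dye fluorescence rise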
Active calls of the source: *; i = inactive; nt = no result shown.

SMILES	KCNK3 block	Kir21 block	KCNK9 inh	KCNQ1 act	KCNQ1 inh	hERG rescue
COc1ccc(NC(=O)CSc2nnc(COc3ccccc3)n2Cc2ccco2)cc1OC	i	2.1	i	i	i	5.1*
COc1ccc(CC(=O)Nc2ccccc2N2CCOCC2)cc1OC	i	-1.3	i	i	i	-8
O=C1CSC(c2ccccc2[N+](=O)[O-])N1c1ccc(O)cc1 (stereo not drawn)	i	-0.3	i	i	i	-11
CCSc1ccccc1C(=O)Nc1ccc([N+](=O)[O-])cc1OC	i	-1.7	i	i	i	-24
Nc1nc(-c2c(Cl)cccc2Cl)no1	i	3.2	i	i	i	5.7*
COC(=O)c1sccc1NC(=S)N1C(C)CCCC1C (stereo not drawn)	i	0.01	i	i	i	-13
CCc1ccc(NC(=O)C(=O)N/N=C(\C)CC(=O)NCc2ccc(Cl)cc2)cc1	i	-0.23	i	i	i	-10
COC(=O)NCC(C)OC(=O)Nc1cccc(Cl)c1 (stereo not drawn)	i	-0.46	i	i	i	-8
Oc1ccccc1N=Nc1nc(-c2ccccc2)c(-c2ccccc2)[nH]1	i	-0.06	i	i	10*	-19
Cc1ccc(C)c(OCC(O)CN2CCC(Cc3ccccc3)CC2)c1 (stereo not drawn)	i	-6.4*	i	i	i	-16
CCc1cc2ccccc2nc1SCC(=O)N1CCN(C(=O)c2ccco2)CC1	i	-4.4*	i	i	i	-10
CC(=O)OCCn1c2nc(=O)[nH]c(=O)c-2nc2cc(C)c(C)cc21	i	-21	i	i	37*	-46
CCOc1ccc(-n2c(SCC(=O)Nc3nccs3)nnc2-c2ccoc2C)cc1	i	-0.03	i	i	i	-6
Cc1ccccc1C(=O)Nc1cccc(NC(=O)c2ccc(F)cc2)c1	i	0.08	i	i	i	-3
CCN(C(=O)c1cc2c(=O)[nH]c3ccc(C)cc3c2s1)c1ccccc1F	i	0.76	i	26*	i	9.2*
CCOC(=O)C1=C(C)N2C(=C(C#N)[C@@H]1c1ccc(C(=O)OC)cc1)SC[C@@]2(O)C(C)(C)C	i	-1.5	i	i	6*	-20
COCCNC(=O)CN(C(=O)c1ccc(N2CCCC2)nc1)c1ccccc1	i	-0.22	i	i	i	5.1*
CCOc1cc(C(c2c(C)[nH][nH]c2=O)c2c(C)[nH][nH]c2=O)ccc1OCc1ccc([N+](=O)[O-])cc1	i	-5.7*	i	i	i	-6
CCN1CCN(Cc2ccc(NC(=O)c3cc(NC(=O)C(=O)c4c[nH]c5ccccc45)cc(OC)c3)cc2C(F)(F)F)CC1	i	0.24	i	i	i	-41
CSCCC(NC(=O)c1ccc([N+](=O)[O-])cc1Cl)C(=O)OCC(=O)C12CC3CC(CC(C3)C1)C2 (stereo not drawn)	i	1.6	i	i	i	39*
O=C1NC(=O)C(=Cc2ccccc2[N+](=O)[O-])S1	i	nt	nt	nt	nt	nt
CNC(=O)c1nnsc1S(=O)(=O)c1ccc(Cl)cc1	i	-8.7*	i	i	i	-15
COc1ccccc1OCc1nc(C#N)c(N2CCCC2)o1	i	2.4	i	i	i	-13
Cn1c2c(c(=O)n(C)c1=O)C(C(F)(F)F)(C(F)(F)F)N=C(c1ccccc1Cl)N2	i	-0.12	i	i	i	-8
O=C(Nc1cccnc1)c1ccc2ccccc2c1O	i	0.02	i	i	i	-7
SMILES	KCNK3 block	Kir21 block	KCNK9 inh	KCNQ1 act	KCNQ1 inh	hERG rescue
Clc1ccc(-c2nnc(CSc3nnc(-c4cccs4)n3Cc3ccccc3)o2)cc1	-8.8*	-1.4	i	i	8*	-21
CCCCc1ccc(/C=C2\C(=O)c3ccccc3C(O)=C2C(=O)OCC)cc1	nt	-0.62	i	9*	i	-11
Cc1ccc(S(=O)(=O)N2CCC(Oc3cccc(C(F)(F)F)c3)CC2)cc1	i	-0.07	i	i	i	-8
O=C1C(Cl)=C(Nc2ccccc2)C(=O)c2ccccc21	i	-0.48	i	i	i	-10
CCc1ccc2c(CN3CCN(S(=O)(=O)c4ccccc4F)CC3)cc(=O)oc2c1	i	nt	nt	nt	nt	nt
COc1cccc2c1cc1c(=O)n(CC(=O)NCCCN3CCCCC3)nc(C)n12	i	0.01	i	i	i	-4
COC(=O)C(C)n1nc(C)n(-c2ccc(C)cc2)c1=O (stereo not drawn)	i	0.93	i	i	i	-11
CC1(C)c2[nH]c3ccccc3c2C[C@@H]2C(=O)N(Cc3ccccc3)C(=O)N21	i	-0.73	i	i	i	-10
CCC(OC(=O)CNS(=O)(=O)c1ccccc1)C(=O)c1ccccc1 (stereo not drawn)	i	-1.4	i	i	i	-11
CN(C)CCCN(C(=O)CCc1ccccc1)c1nc2ccc(F)cc2s1	i	-4.9*	i	i	i	-16
CC(=O)N1c2ccc(S(=O)(=O)NCCC(=O)Nc3cccc(Cl)c3)cc2CC1C (stereo not drawn)	i	-0.66	i	i	i	-8
O=C(NC(=S)Nc1ccccc1)c1cncc(C#Cc2ccccc2)c1	i	-0.29	i	i	i	5.8*
O=C1CSC(=S)N1/N=C/c1cc(Br)ccc1O	nt	0.38	i	i	i	7.1*
COc1cc(CNC2CCCCCCC2)cc(Br)c1OCC#N	i	-4.8*	i	i	i	-5
CC(OC(=O)CCc1cc(C(C)(C)C)c(O)c(C(C)(C)C)c1)C(=O)NC1CC1 (stereo not drawn)	i	-4.3*	i	i	i	-17
CCCCOC(=O)c1ccc(NC(=O)C(=O)NCCN(C)C)cc1	i	0.9	i	i	i	-12
O=C(CSc1nc2ccccc2o1)Nc1ccccc1N1CCOCC1	i	-8.8*	i	i	i	-7
CCCCC(NC(=O)Cc1c(C)c2cc3c(-c4ccccc4)coc3c(C)c2oc1=O)C(=O)O (stereo not drawn)	i	3.5	i	i	i	-18
Clc1ccc(-[n+]2c(-c3cccc(Br)c3)[nH]c3nc4ccccc4nc32)cc1	i	-0.46	i	i	10*	-11
Cc1c(Cl)cccc1NC(=S)NCCC(c1ccccc1)c1ccccc1	i	1.2	i	i	11*	-5
